Measured values reported in ChEMBL document CHEMBL4190282, “The Conjugated Double Bond of Coniferyl Aldehyde Is Essential for Heat Shock Factor 1 Mediated Cytotoprotection” (J Nat Prod, 2017).
Active and inactive are the calls of the source. The rule behind the calls is not given here.

Columns and labels:
NCI-H460 = assay: Upregulation of HSF1 protein level in human NCI-H460 cells at 10 to 30 uM after 12 hrs by Western blot analysis; assay type: functional, cell-based
Summary of the method: (§1)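 NCI-H460 cells treated 12 h at 10 or 30 μM; HSF1, HSP27 and HSP70 detected by Western blot.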

[1] = biological target: T1, Heat shock factor protein 1 (Homo sapiens) (UniProt Q00613); assay: Activation of HSF1 in human NCI-H460 cells assessed as upregulation of HSP70 protein levels at 10 to 30 uM after 12 hrs by Western blot analysis; assay type: cell-based; summary of the method: as §1
T1 sequence (whole entry): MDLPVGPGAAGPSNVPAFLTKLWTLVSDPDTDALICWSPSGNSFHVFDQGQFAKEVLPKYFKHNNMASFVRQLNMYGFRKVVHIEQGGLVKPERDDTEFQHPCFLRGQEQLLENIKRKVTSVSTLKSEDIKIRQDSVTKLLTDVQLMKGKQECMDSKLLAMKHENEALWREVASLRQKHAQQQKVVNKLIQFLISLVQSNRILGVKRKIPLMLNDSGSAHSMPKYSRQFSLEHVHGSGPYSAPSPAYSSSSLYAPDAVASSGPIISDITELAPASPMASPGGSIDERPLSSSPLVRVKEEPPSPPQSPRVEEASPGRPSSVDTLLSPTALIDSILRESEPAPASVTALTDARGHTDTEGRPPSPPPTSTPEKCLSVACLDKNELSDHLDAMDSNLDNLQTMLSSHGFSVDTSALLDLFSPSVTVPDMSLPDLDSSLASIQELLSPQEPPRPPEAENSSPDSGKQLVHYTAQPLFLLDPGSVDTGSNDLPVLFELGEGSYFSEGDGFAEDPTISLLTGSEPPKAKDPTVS

[2] = biological target: T1, Heat shock factor protein 1 (Homo sapiens); assay: Activation of HSF1 in human NCI-H460 cells assessed as upregulation of HSP25 protein levels at 10 to 30 uM after 12 hrs by Western blot analysis; assay type: cell-based; summary of the method: as §1
[3] = biological target: T1, Heat shock factor protein 1 (Homo sapiens); assay: Activation of HSF1 in human NCI-H460 cells expressing pGL4-hsp25 construct assessed as upregulation of hsp25 promoter activity at 10 to 30 uM after 12 hrs by luciferase reporter gene assay; assay type: cell-based
Summary of the method: (§2)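 NCI-H460 cells stably carrying hsp25 or hsp70 promoter–luciferase reporters, seeded, treated after 24 h at 10 or 30 μM and harvested 12 h later. Lysate luciferase normalized to β-galactosidase; mean of three independent experiments, fold-change vs negative control.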

[4] = biological target: T1, Heat shock factor protein 1 (Homo sapiens); assay: Activation of HSF1 in human NCI-H460 cells expressing pGL4-hsp70 construct assessed as upregulation of hsp70 promoter activity at 10 to 30 uM after 12 hrs by luciferase reporter gene assay; assay type: cell-based; summary of the method: as §2
[5] = biological target: T1, Heat shock factor protein 1 (Homo sapiens); assay: Activation of HSF1 in human NCI-H460 cells assessed as upregulation of HSP70 protein levels at 1 uM after 12 hrs by Western blot analysis; assay type: cell-based
Summary of the method: (§3)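 Cells were grown to 30% confluence and treated for 12 h. Equal protein amounts were lysed and cleared at 13 000 rpm for 30 min at 4 °C, then boiled in sample buffer for 5 min. Proteins were resolved by 8% or 12% SDS-PAGE and transferred to nitrocellulose. Membranes were blocked in 5% milk/PBST, given primary antibody for 18 h at 4 °C and an HRP secondary, and developed by ECL.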

[6] = biological target: T1, Heat shock factor protein 1 (Homo sapiens); assay: Activation of HSF1 in human NCI-H460 cells assessed as upregulation of HSP25 protein levels at 1 uM after 12 hrs by Western blot analysis; assay type: cell-based; summary of the method: as §3
L132 = assay: Cytotoxicity against human L-132 cells assessed as reduction in cell viability up to 20 uM after 24 hrs by MTT assay; assay type: cell-based; details: l132, 24 h
Summary of the method: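 L132 cells treated 24 h at indicated doses up to 20 μM. MTT (5 mg/mL in PBS) 4 h at 37 °C, formazan dissolved in DMSO, absorbance at 540 nm converted to cell number via calibration curve. Celastrol positive control.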

Question: Which results are given for COc1cc(CCC=O)ccc1O?
Answer: Activity (NCI-H460): inactive; Activity [1]: inactive; Activity [2]: inactive; Activity [3]: inactive; Activity [4]: inactive

Question: For COc1cc(CCCO)ccc1O, which Activity (NCI-H460) is on record?
Answer: Its Activity is “inactive”.

Question: And the Activity [1]?
Answer: The Activity was “inactive”.

Question: What about the Activity [2] of the same compound?
Answer: The Activity was “inactive”.

Question: What about the Activity [3] of the same compound?
Answer: Its Activity is “inactive”.

Question: What about the Activity [4] of the same compound?
Answer: The Activity was “inactive”.

Question: With CC1=C(O)C(=O)C=C2C1=CC=C1[C@@]2(C)CC[C@@]2(C)[C@@H]3C[C@](C)(C(=O)O)CC[C@]3(C)CC[C@]12C [CELASTROL] as the compound, how does the Activity [5] read?
Answer: Its Activity is “Active”.

Question: And the Activity [6]?
Answer: The Activity was “Active”.

Question: What about the Activity (L132) of the same compound?
Answer: The Activity was “Toxic”.
